Paper PMC2796117 (Bioorganic & medicinal chemistry letters, 2009)

Assays:
[1] = tested on: Gli activity (Shh pathway) in Shh-LIGHT2 cell line; experiment: Shh-LIGHT2 Gli-luciferase reporter assay; type: cell-based; details: for Gli repression / activity in Shh-LIGHT2 (in words): Shh-LIGHT2 cell line, concentrations ranging from 3.9 µM to 125 µM where stated
Outline: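 Shh-LIGHT2 Gli-reporter cells stimulated with ShhN-conditioned DMEM containing 0.5% (v/v) calf serum, then exposed to test compound over a concentration series (3.9 to 125 µM where stated). Gli activity read by Bright Glo luciferase, and cytotoxicity by Cell Titer Glo. EC50 approximated from concentration curves. % ECmax is inhibition relative to cyclopamine's ECmax, or for cytotoxic compounds relative to the highest effective non-cytotoxic concentration.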

Shh-LIGHT2 cells = experiment: Cytotoxicity by Cell Titer Glo; type: cell-based; details: for Cytotoxicity: Shh-LIGHT2 cells, cytotoxic above the stated concentration; for cytotoxicity (in words): any concentration
Outline: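 Cell Titer Glo luminescence in Shh-LIGHT2 Gli-reporter cells. Values are approximations read from concentration curves. Where compounds are cytotoxic, the Gli % ECmax is taken at the highest effective non-cytotoxic concentration.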

ShhN = ShhN (Homo sapiens, UniProt Q15465); experiment: Surface plasmon resonance; type: binding
Outline: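 Purified Sonic Hedgehog N-terminal peptide (ShhN) probed by surface plasmon resonance with test compound in PBS containing 5% (v/v) DMSO. Sensorgrams background-subtracted against DMSO. Binding expressed as KD in µM, with off-rates compared from the binding curves.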

Shh signaling = details: cell lines, human primary keratinocytes, synthetic model of human skin; cited from earlier work

Chain of ShhN (Q15465 24-197 limits assumed, species assumed): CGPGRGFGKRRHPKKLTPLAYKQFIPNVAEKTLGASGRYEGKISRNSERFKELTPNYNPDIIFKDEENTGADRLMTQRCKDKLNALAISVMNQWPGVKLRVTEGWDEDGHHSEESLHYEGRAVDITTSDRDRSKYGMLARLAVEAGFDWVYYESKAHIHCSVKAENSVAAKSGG

Structure (SMILES)	Gli repression / activity in Shh-LIGHT2 (in words) [1]	% ECmax (footnote e) ([1]; taken relative to mock treatment (reporter values comparable to 6µM cyclopamine), cytotoxic compounds: highest effective non-cytotoxic concentration) [% ^e]	Cytotoxicity (Shh-LIGHT2 cells)	cytotoxicity (in words) (Shh-LIGHT2 cells)	apparent off-rate (ShhN; SPR, compared with the (2S, 6R) 13-membered homolog)	Binding / affinity for ShhN by SPR (in words) (ShhN; purified ShhN, PBS buffer with 5% (v/v) DMSO)	effect on Shh signaling (Shh signaling)
O=C(C[C@@H]1C/C=C/CCC(=O)O[C@H](c2ccccc2)CNC1=O)NCc1ccc(Cl)cc1 [(0, R, S) (2), robotnikinin]	strong concentration-dependent Gli repression	91	none	neither compound displayed differences in cytotoxicity at any concentration	significantly longer	bound purified ShhN in a stoichiometric manner	blocks Shh signaling
O=C(C[C@H]1C/C=C/CCCC(=O)O[C@@H](c2ccccc2)CNC1=O)NCc1ccc(Cl)cc1 [(1, S, R) (3)]	Gli suppression was ablated		none	neither compound displayed differences in cytotoxicity at any concentration			
